This note sets out measurements from ChEMBL document CHEMBL1155029, “Novel amodiaquine congeners as potent antimalarial agents” (Bioorg Med Chem, 2008).

Test [1] in a line: Ratio of IC50 for chloroquine-resistant Plasmodium falciparum W2 to IC50 for chloroquine-sensitive Plasmodium falciparum D10. The test is classed as functional.
In test [2] the test system is Plasmodium falciparum. The experiment in a line: Relative selectivity against Plasmodium falciparum W2 as IC50 ratio compared to chloroquine. The test is classed as functional. The procedure, abridged:
(§1)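 Asynchronous P. falciparum cultures (D-10 or W-2; 1–1.5% parasitaemia, 1% haematocrit) incubated 72 h at 37 °C under 1% O2/5% CO2/94% N2 with serial drug dilutions (water or DMSO, final DMSO <1%). Growth read as pLDH activity at OD650. Chloroquine IC50 divided by compound IC50 within each experiment, ratios averaged.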

The subject of test [3] is Plasmodium falciparum. The experiment in a line: Relative selectivity against Plasmodium falciparum D10 as IC50 ratio compared to chloroquine. Type of test: functional. The procedure, abridged:
as §1

For test [4], the system named is Plasmodium falciparum. Briefly: Antimalarial activity against chloroquine-resistant Plasmodium falciparum W2 as LDH activity. The test is classed as functional, organism-based. The procedure, abridged:
(§2)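 Asynchronous P. falciparum cultures (1–1.5% parasitaemia, 1% final hematocrit) exposed to serial dilutions for 72 h at 37 °C under 1% O2/5% CO2/94% N2. Compounds dissolved in water or DMSO, diluted in medium (final DMSO <1%). Growth read as pLDH activity (OD650, modified Makler method). IC50 given as mean ± SD of at least three experiments in duplicate.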

For test [5], the system named is Plasmodium falciparum. The experiment in a line: Antimalarial activity against chloroquine-sensitive Plasmodium falciparum D10 as LDH reporter activity. Type of test: functional, organism-based. The procedure, abridged:
as §2

Test [6] can be described thus: Cytotoxicity against HMEC1 cells by MTT assay. The test is classed as cell-based. As to conditions: Homo sapiens, HMEC-1. In short, it runs like this: (§3)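 Human cell lines (SV40-immortalized microvascular endothelial HMEC-1 in MCDB 131 with 10% FCS, EGF, hydrocortisone, glutamine, Hepes; K562 in RPMI 1640 with 10% FCS, glutamine) exposed to serial compound dilutions 72 h at 37 °C, 5% CO2. MTT added 3 h; formazan dissolved in SDS/DMF buffer pH 4.7, read 550 nm (ref 650 nm). IC50 for 50% growth inhibition.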
For orientation: Formazan colour is commonly taken as a measure of viable cells.

The nature of test [7]: Cytotoxicity against mouse WEHI13 cells by MTT assay. Type of test: cell-based. In short, it runs like this: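 Murine WEHI clone 13 fibrosarcoma cells in RPMI 1640 with 10% FCS and glutamine, treated with serial compound dilutions 72 h at 37 °C, 5% CO2. MTT added for 3 h, formazan solubilized in SDS/DMF lysing buffer pH 4.7, absorbance 550 nm against 650 nm reference. IC50 is dose giving 50% growth inhibition.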

The subject of test [8] is K562. Briefly: Cytotoxicity against human K562 cells by MTT assay. Type of test: cell-based. In short, it runs like this:
as §3

What is called pIC50 is the negative decadic logarithm of the IC50, by convention in mol/L. A low value points to a large IC50.

pIC50: −log10 of the molar value.

Consider `Cc1cc(CNCC23CCCN2CCC3)c(C)n1Nc1ccnc2cc(Cl)ccc12`, for which the Ratio IC50 came to 1.6 in test [1], 0.5 in test [2] and 0.1 in test [3]. In addition, the pIC50 is 6.45 in test [4] and 6.65 in test [5].
Turning to `Cc1c(CN2CCCC2)cc(-c2ccccc2)n1Nc1ccnc2cc(Cl)ccc12`, the Ratio IC50 in test [1] stood at 3.3; in test [2] it was 4.2; in test [3] it was 0.7. Further, the pIC50 in test [6] is 4.89; in test [7] it was 5.41; in test [4], 6.86; in test [8] it was 5.53; in test [5] it was 7.37.
Take `Cc1c(CNCC[C@@H]2CCCN3CCCC[C@H]23)cc(-c2ccccc2)n1Nc1ccnc2cc(Cl)ccc12`: the Ratio IC50 in test [1] was found to be 5; in test [2] it was 0.8; in test [3] it was 0.2. Further, the negative logarithm of the IC50 (pIC50) in test [6] is 4.84; in test [7], 5.14; in test [4] it was 6.11; in test [8] it was 5.58; in test [5], 6.81.
Take `Oc1cc(Nc2ccnc3cc(Cl)ccc23)ccc1CNCCC12CCCN1CCC2`: the values for the Ratio IC50 in test [1], in test [2] and in test [3] were 1.7, 2.1 and 0.3, respectively. The negative logarithm of the IC50 (pIC50) in test [7] was 4.91; in test [4], 6.82; in test [5], 7.04.
`Cc1cc(CNC[C@@H]2CCCN3CCCC[C@H]23)c(C)n1Nc1ccnc2cc(Cl)ccc12`: the results for the Ratio IC50 in test [1], in test [2] and in test [3] were 0.8, 3.1 and 0.4, respectively. For the same molecule, the negative-log IC50 (pIC50) in test [6] is 5.27; in test [7], 5.26; in test [4], 7.27; in test [5] it was 7.15.
Regarding `Cc1c(CN2CCCC2)cc(-c2ccc(Cl)cc2)n1Nc1ccnc2cc(Cl)ccc12`, the Ratio IC50 in test [1] worked out at 1.6; in test [2] it was 15.8; in test [3], 0.8. The pIC50 is 5.14 in test [6], 5.69 in test [7], 7.30 in test [4] and 7.51 in test [5].
For `Cc1c(CNC[C@@H]2CCCN3CCCC[C@H]23)cc(-c2ccccc2)n1Nc1ccnc2cc(Cl)ccc12`, the Ratio IC50 was 14.1 in test [1], 1.1 in test [2] and 0.8 in test [3]. The negative logarithm of the IC50 (pIC50) was 4.87 in test [6]; 5.13 in test [7]; 6.29 in test [4]; 5.77 in test [8]; 7.44 in test [5].
As to `Cc1cc(CNC(C)(C)C)c(C)n1Nc1ccnc2cc(Cl)ccc12`, the Ratio IC50 amounted to 5.3 in test [1], 0.9 in test [2] and 0.3 in test [3]. Besides, the pIC50 is 6.59 in test [4] and 7.31 in test [5].
On the same counts, the results for `CCN(CC)Cc1ccc(Nc2ccnc3cc(Cl)ccc23)cc1O` [ISOQUINE] are 1.3, 17.6, 1.3, 7.52 and 7.63.
For the molecule `CCN(CC)Cc1cc(-c2ccc(Cl)cc2)n(Nc2ccnc3cc(Cl)ccc23)c1C`, the results for the Ratio IC50 in test [1], in test [2] and in test [3] were 1.6, 18.5 and 0.9, respectively. Also, the pIC50 was 5.24 in test [6], 5.84 in test [7], 7.37 in test [4] and 7.58 in test [5].
For the molecule `CCN(CC)Cc1cc(-c2ccccc2)n(Nc2ccnc3cc(Cl)ccc23)c1C`, the Ratio IC50 amounted to 1.4 in test [1], 9.9 in test [2] and 0.7 in test [3]. For the same molecule, the pIC50 in test [6] was 4.78; in test [7] it was 5.36; in test [4] it was 7.23; in test [8], 5.44; in test [5], 7.37.
Consider `Cc1c(CNC(C)(C)C)cc(-c2ccccc2)n1Nc1ccnc2cc(Cl)ccc12`, for which the Ratio IC50 in test [1] came out at 18.5; in test [2], 0.7; in test [3], 0.4. The figures for the pIC50 in test [4] and in test [5] were 5.93 and 7.20, respectively.
Take `Oc1cc(Nc2ccnc3cc(Cl)ccc23)ccc1CNCC12CCCN1CCC2`: the Ratio IC50 in test [1] was 0.9; in test [2], 2.2; in test [3] it was 0.4. The results for the negative-log IC50 (pIC50) in test [4] and in test [5] were 7.11 and 7.09, respectively.
As for `Cc1cc(CN2CCCC2)c(C)n1Nc1ccnc2cc(Cl)ccc12`, the Ratio IC50 in test [1] was 4.2; in test [2], 0.7; in test [3], 0.2. For the same molecule, the pIC50 in test [4] is 6.47; in test [5], 7.09.
As to `CCN(CC)Cc1cc(C)n(Nc2ccnc3cc(Cl)ccc23)c1C`, the Ratio IC50 turned out to be 2.8 in test [1], 1.2 in test [2] and 0.2 in test [3]. The pIC50 was 6.71 in test [4] and 7.16 in test [5].
For the molecule `Clc1ccc2c(Nc3ccc(CNC[C@@H]4CCCN5CCCC[C@H]45)c(Cl)c3)ccnc2c1`, the Ratio IC50 was found to be 1.2 in test [1], 28 in test [2] and 1.8 in test [3]. In addition, the pIC50 in test [6] was 5.26; in test [7] it was 5.56; in test [4], 7.54; in test [5], 7.63.
With `CCN(CC)CCCC(C)Nc1ccnc2cc(Cl)ccc12` (stereo not given) [CHLOROQUINE], the pIC50 in test [6] is below 4.49; in test [7], below 4.42; in test [8], 4.54.
With `Oc1cc(Nc2ccnc3cc(Cl)ccc23)ccc1CNC[C@@H]1CCCN2CCCC[C@H]12`, the “Ratio IC50” value is given as 22 in test [2] and 2.8 in test [3]. The pIC50 in test [6] is 5.10; in test [7], 5.35; in test [4] it was 7.84; in test [5] it was 8.07.
